Data reported in PMC9057764 (RSC Advances, 2020).
Entries after “also recorded” stand apart in the source; their conditions may differ. Read-outs that look alike come from different tables or passages of the source.

Assays:
K-562 [1] = test: NCI five-dose screen, leukemia; type: cell-based; conditions: Homo sapiens, K562
In short: (§1)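 This was the NCI five-dose screen on the 60-cell-line human cancer panel, covering nine tumour types. It was given to compounds that met the single-dose criteria. GI50 is the concentration giving 50% growth inhibition, TGI the concentration giving 100% growth inhibition, and LC50 the concentration giving 50% lethality. MG-MID is the mean over all cell lines tested.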

KM12 [2] = test: NCI five-dose screen, colon cancer; type: cell-based; conditions: Homo sapiens; for GI50: KM12
In short: as §1

HT29 [3] = test: NCI five-dose screen, colon cancer; type: cell-based; conditions: Homo sapiens, HT-29
In short: as §1

[4] = system: human normal fibroblasts (WI-38); test: Cytotoxicity in normal cells; type: cell-based; conditions: SI = WI-38 IC50/median GI50
In short: (§2)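 Normal human WI-38 fibroblasts were exposed to a concentration series of test compound, with doxorubicin as positive control and three wells per concentration. IC50 came from dose–response curves averaged over two parallel experiments and is given as mean ± SEM versus untreated cells. Selectivity index = WI-38 IC50 / median GI50 from the NCI cancer panel.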

[5] = Cytotoxicity in normal cells; type: cell-based, human; conditions: human, WI-38 normal fibroblasts
In short: as §2

COLO 205 = test: NCI five-dose screen, colon cancer; type: cell-based; conditions: Homo sapiens; for GI50: COLO 205; for CC50: COLO 205, read-out: LC50
In short: as §1

SW-620 [6] = test: NCI five-dose screen, colon cancer; type: cell-based; conditions: Homo sapiens; for GI50: SW-620
In short: as §1

HCT-15 [7] = test: NCI five-dose screen, colon cancer; type: cell-based; conditions: Homo sapiens; for GI50: HCT-15
In short: as §1

CCRF-CEM [8] = test: NCI five-dose screen, leukemia; type: cell-based; conditions: Homo sapiens
In short: as §1

p53 = test: Gene expression by real time PCR in HepG2; type: cell-based; conditions: Homo sapiens, HepG2, 8 h, read-out: p53 expression, fold induction from untreated cells
In short: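 HepG2 cells treated with test compound; p53 transcript measured within a panel that also covered cdk1, caspase 3, topoII and txnrd1, and expressed relative to untreated cells. Values given as mean ± SEM of two independent experiments, with significance set at p < 0.05 versus untreated cells.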

MOLT-4 [9] = test: NCI five-dose screen, leukemia; type: cell-based; conditions: Homo sapiens
In short: as §1

60 cancer cell lines = test: NCI single dose; type: cell-based, human; conditions: for GI% values, range over cell lines: 10 μM, range over the leukemia and colon cancer cell lines of Table 2; for inhibition at 10 µM: Homo sapiens, read-out: Mean percent growth inhibition (MPGI)
In short: (§3)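 This was the NCI primary screen: test compound at one concentration of 10 μM against the 60-cell-line human cancer panel, covering leukemia, NSCLC, melanoma, colon, CNS, ovarian, renal, prostate and breast lines. The read-out was percent growth inhibition for each cell line. Compounds meeting the threshold went on to the five-dose screen.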

HCT-116 [10] = test: NCI five-dose screen, colon cancer; type: cell-based; conditions: Homo sapiens; for GI50: HCT-116
In short: as §1

RPMI-8226 = test: NCI five-dose screen, leukemia; type: cell-based; conditions: Homo sapiens; for GI50: RPMI-8226
In short: as §1

SR [11] = test: NCI single dose; type: cell-based; conditions: Homo sapiens, read-out: percent growth inhibition
In short: as §3

HCC-2998 [12] = test: NCI five-dose screen, colon cancer; type: cell-based; conditions: Homo sapiens; for GI50: HCC 2998; for CC50: HCC 2998, read-out: LC50
In short: as §1

SR [13] = test: NCI five-dose screen, leukemia; type: cell-based; conditions: Homo sapiens
In short: as §1

panel of 60 cell lines = test: NCI five-dose screen, whole panel; type: cell-based; conditions: Homo sapiens; for CC50: read-out: Median LC50 (MG-MID)
In short: as §1

HL-60 (TB) = test: cells; conditions: Homo sapiens; for GI50: HL-60
cleaved caspase-3 = test: Active cleaved caspase 3 activity in HepG2 cells; type: cell-based; conditions: for effect on activity of cleaved active caspase 3: HepG2 (Fig. 5B)
[14] = system: p38 mitogen-activated protein kinase (MAPK); test: MAPK concentration in HepG2 cells, sandwich ELISA; type: cell-based; conditions: HepG2, IC50 concentrations, 8 hours, ELISA (Fig. 5C)
In short: (§4)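 HepG2 cells were treated with test compound, with doxorubicin as reference. Cellular p38 MAPK and Topo II protein concentrations were then measured with commercial sandwich ELISA kits. Each compound had three wells, and the experiment was run twice. Values are mean ± SEM, with significance tested against untreated cells.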

[15] = system: topoisomerase II (topoII); test: Gene expression by real time PCR in HepG2; type: cell-based; conditions: HepG2, approximate value in text
[16] = system: topoisomerase II (Topo II); test: Topo II concentration in HepG2 cells, sandwich ELISA; type: cell-based; conditions: HepG2, IC50 concentrations, 8 hours, ELISA (Fig. 5A)
In short: as §4

HT29 [17] = test: NCI single dose; type: cell-based; conditions: Homo sapiens, HT-29, read-out: percent growth inhibition
In short: as §3

[18] = system: cyclin-dependent kinase 1 (cdk1); test: Gene expression by real time PCR in HepG2; type: cell-based; conditions: HepG2, approximate value in text
K-562 [19] = test: NCI single dose; type: cell-based; conditions: Homo sapiens, K562, read-out: percent growth inhibition
In short: as §3

MOLT-4 [20] = test: NCI single dose; type: cell-based; conditions: Homo sapiens, MOLT-4, read-out: percent growth inhibition
In short: as §3

CCRF-CEM [21] = test: NCI single dose; type: cell-based; conditions: Homo sapiens, read-out: percent growth inhibition
In short: as §3

HCT-15 [22] = test: NCI single dose; type: cell-based; conditions: Homo sapiens, HCT-15, read-out: percent growth inhibition
In short: as §3

SW-620 [23] = test: NCI single dose; type: cell-based; conditions: Homo sapiens, SW-620, read-out: percent growth inhibition
In short: as §3

KM12 [24] = test: NCI single dose; type: cell-based; conditions: Homo sapiens, KM12, read-out: percent growth inhibition
In short: as §3

HCT-116 [25] = test: NCI single dose; type: cell-based; conditions: Homo sapiens, HCT-116, read-out: percent growth inhibition
In short: as §3

HCC-2998 [26] = test: NCI single dose; type: cell-based; conditions: Homo sapiens, HCC 2998, read-out: percent growth inhibition
In short: as §3

Structure (SMILES): COc1ccc(-c2ccc(-c3ccc(C(=N)N)nc3)s2)cc1.Cl [Compound 4a, 5-[5-(4-Methoxyphenyl)thiophen-2-yl]picolinamidine hydrochloride salt]
- GI50 (K-562 [1]): 1090 nM
- GI50 (KM12 [2]): 1810 nM
- CC50 (KM12 [2]; KM12, read-out: LC50): 6030 nM
- GI50 (HT29 [3]): 880 nM
- selectivity index (SI) [4]: 13.0
- IC50 at 48 h [5]: 21100 ± 3100 nM
- GI50 (COLO 205): 1890 nM
- CC50 (COLO 205): 8130 nM
- GI50 (SW-620 [6]): 430 nM
- CC50 (SW-620 [6]; SW-620, read-out: LC50): 4980 nM
- GI50 (HCT-15 [7]): 1270 nM
- CC50 (HCT-15 [7]; HCT-15, read-out: LC50): 5710 nM
- GI50 (CCRF-CEM [8]): 1430 nM
- fold induction at 0.1 µM (p53): 1.19 ± 0.43
- GI50 (MOLT-4 [9]): 1900 nM
- GI% values, range over cell lines (60 cancer cell lines): −7.17 to −86.03%
- inhibition at 10 µM (60 cancer cell lines): -28.8%
- GI50 (HCT-116 [10]): 1620 nM
- GI50 (RPMI-8226): 2130 nM
- inhibition at 10 µM (SR [11]): 99.7%
- GI50 (HCC-2998 [12]): 1820 nM
- CC50 (HCC-2998 [12]): 6380 nM
- GI50 (SR [13]): 340 nM
- GI50 (panel of 60 cell lines; read-out: Median GI50 (MG-MID)): 1620 nM
- CC50 (panel of 60 cell lines): 8120 nM
- GI50 (HL-60 (TB)): 1780 nM

Structure (SMILES): COc1ccc(-c2ccc(-c3ccc(C(=N)N)nc3)s2)cc1Cl.Cl [Compound 4b, 5-[5-(3-Chloro-4-methoxyphenyl)thiophen-2-yl]picolinamidine hydrochloride salt]
- GI50 (K-562 [1]): 900 nM
- GI50 (KM12 [2]): 1810 nM
- effect on activity of cleaved active caspase 3 (cleaved caspase-3): devoid of any effect
- GI50 (HT29 [3]): 1350 nM
- selectivity index (SI) [4]: 13.7
- IC50 at 48 h [5]: 23700 ± 2500 nM
- effect on concentration of MAPK protein [14]: significant reduction
- GI50 (COLO 205): 1940 nM
- GI50 (SW-620 [6]): 1790 nM
- magnitude of downregulation of topoII expression [15]: ~50%
- GI50 (HCT-15 [7]): 1570 nM
- GI50 (CCRF-CEM [8]): 1180 nM
- fold induction at 0.1 µM (p53): 1.03 ± 0.08
- effect on concentration of Topo II protein [16]: significant reduction; also recorded: significantly downregulate
- GI50 (MOLT-4 [9]): 1720 nM
- GI% values, range over cell lines (60 cancer cell lines): −7.17 to −86.03%
- inhibition at 10 µM (60 cancer cell lines): -19.9%
- GI50 (HCT-116 [10]): 1820 nM
- GI50 (RPMI-8226): 2250 nM
- GI50 (HCC-2998 [12]): 1860 nM
- inhibition at 10 µM (HT29 [17]): 97.5%
- magnitude of downregulation of cdk1 expression [18]: ~50%
- GI50 (SR [13]): 580 nM
- GI50 (panel of 60 cell lines; read-out: Median GI50 (MG-MID)): 1730 nM
- CC50 (panel of 60 cell lines): 8310 nM
- GI50 (HL-60 (TB)): 1660 nM

Structure (SMILES): COc1cc(-c2ccc(-c3ccc(C(=N)N)nc3)s2)cc(OC)c1OC.Cl [Compound 4c, 5-[5-(3,4,5-Trimethoxyphenyl)thiophen-2-yl]picolinamidine hydrochloride salt]
- inhibition at 10 µM (K-562 [19]): 94.4%
- GI50 (K-562 [1]): 1390 nM
- inhibition at 10 µM (MOLT-4 [20]): 76.2%
- GI50 (KM12 [2]): 2780 nM
- effect on activity of cleaved active caspase 3 (cleaved caspase-3): devoid of any effect
- increase in cleaved caspase 3 enzyme activity (cleaved caspase-3; HepG2, did not achieve statistical significance (Fig. 5B)): ~60%
- GI50 (HT29 [3]): 1370 nM
- inhibition at 10 µM (CCRF-CEM [21]): 89.1%
- selectivity index (SI) [4]: 21.5
- IC50 at 48 h [5]: 51300 ± 9000 nM
- effect on concentration of MAPK protein [14]: significant reduction
- inhibition at 10 µM (HCT-15 [22]): 78.6%
- GI50 (COLO 205): 1600 nM
- CC50 (COLO 205): 6660 nM
- GI50 (SW-620 [6]): 2090 nM
- magnitude of downregulation of topoII expression [15]: ~70%
- GI50 (HCT-15 [7]): 2180 nM
- GI50 (CCRF-CEM [8]): 2490 nM
- inhibition at 10 µM (SW-620 [23]): 70.8%
- fold induction at 0.1 µM (p53): 1.18 ± 0.1
- effect on concentration of Topo II protein [16]: significant reduction; also recorded: significantly downregulate
- GI50 (MOLT-4 [9]): 2530 nM
- GI% values, range over cell lines (60 cancer cell lines): 50.93 to 99.05%
- inhibition at 10 µM (60 cancer cell lines): 52.6%
- GI50 (HCT-116 [10]): 1470 nM
- CC50 (HCT-116 [10]; HCT-116, read-out: LC50): 5600 nM
- GI50 (RPMI-8226): 1670 nM
- CC50 (RPMI-8226; RPMI-8226, read-out: LC50): 9400 nM
- inhibition at 10 µM (KM12 [24]): 50.9%
- inhibition at 10 µM (HCT-116 [25]): 99%
- inhibition at 10 µM (SR [11]): 93.7%
- GI50 (HCC-2998 [12]): 2000 nM
- CC50 (HCC-2998 [12]): 7610 nM
- inhibition at 10 µM (HT29 [17]): 85.8%
- inhibition at 10 µM (HCC-2998 [26]): 87.9%
- magnitude of downregulation of cdk1 expression [18]: ~70%
- GI50 (SR [13]): 2480 nM
- GI50 (panel of 60 cell lines; read-out: GI50, range over cell lines): 1370 to 2780 nM
- GI50 (panel of 60 cell lines; read-out: Median GI50 (MG-MID)): 2390 nM
- CC50 (panel of 60 cell lines): 19500 nM
- GI50 (HL-60 (TB)): 1870 nM
- CC50 (HL-60 (TB); HL-60, read-out: LC50): 9440 nM

Structure (SMILES): COc1cccc2c1C(=O)c1c(O)c3c(c(O)c1C2=O)C[C@@](O)(C(=O)CO)C[C@@H]3O[C@H]1C[C@H](N)[C@H](O)[C@H](C)O1 [Dox, Doxorubicin, reference compound]
- IC50 at 48 h [5]: 2900 ± 800 nM
- fold induction at 0.1 µM (p53): 3.14 ± 0.81
- effect on concentration of Topo II protein [16]: significantly downregulate
